pIC50: −log10 of the molar value.
Experiments:
Trypanosoma cruzi [1] = assay: Antitrypanosomal activity against bloodstream form of Trypanosoma cruzi Y trypomastigotes infected in Swiss mouse; format: functional, organism-based
J774 = assay: Cytotoxicity against mouse J774 cells after 18 hrs by MTT assay; format: cell-based; settings: J774, 18 h
In short: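 J774 macrophages plated at 2.5 × 10⁶ cells/mL for 1 h (5% CO₂, 37 °C), non-adherent cells washed off with RPMI 1640. Adherent cells exposed to compounds (0.1–[…]), medium alone or 3% Tween 20 in triplicate for 18 h; MTT added for 4 h, formazan dissolved in DMSO, absorbance at 540 nm; LC₅₀ reported.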

[2] = Selectivity index, ratio of IC50 for mouse J774 cells to IC50 for bloodstream form of Trypanosoma cruzi trypomastigote; format: toxicity, cell-based; settings: read-out: Ratio IC50
Cruzipain [3] = target: T1, Cruzipain (Trypanosoma cruzi, UniProt P25779); assay: Inhibition of Trypanosoma cruzi C-terminally truncated cruzain expressed in Escherichia coli using Z-Phe-Arg-AMC as substrate incubated for 5 mins prior to substrate addition by spectrofluorometry
In short: (§1)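 Purified C-terminally truncated cruzain from E. coli (M15 or DH5a), 0.64 nM, in 50 mM sodium phosphate, 100 mM NaCl, 5 mM EDTA, 5 mM DTT, pH 6.5, preincubated with inhibitor 5 min at room temperature before Z-Phe-Arg-AMC. AMC release followed by fluorescence (ex 355, em 460 nm). IC₅₀ by nonlinear regression from ≥7 concentrations giving 20–85% inhibition, relative to uninhibited activity.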

Cruzipain [4] = target: T1, Cruzipain; assay: Inhibition of Trypanosoma cruzi cruzain; in short: as §1
Trypanosoma cruzi [5] = assay: Antitrypanosomal activity against Trypanosoma cruzi Tulahuen C2C4 intracellular amastigotes infected in rat L6 cells after 4 days by photometry; format: functional, organism-based; settings: Tulahuen C2C4, L6, 96 h
In short: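 L6 rat myoblasts seeded at 2000 cells/well in RPMI 1640 with 10% FBS and 2 mM L-glutamine; after 24 h infected with 5000 T. cruzi Tulahuen C2C4 LacZ trypomastigotes. At 48 h medium replaced with seven 3-fold serial drug dilutions spanning 0.123 to 90 µg/mL.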

T1 sequence (P25779 whole entry, the tested form may be a part): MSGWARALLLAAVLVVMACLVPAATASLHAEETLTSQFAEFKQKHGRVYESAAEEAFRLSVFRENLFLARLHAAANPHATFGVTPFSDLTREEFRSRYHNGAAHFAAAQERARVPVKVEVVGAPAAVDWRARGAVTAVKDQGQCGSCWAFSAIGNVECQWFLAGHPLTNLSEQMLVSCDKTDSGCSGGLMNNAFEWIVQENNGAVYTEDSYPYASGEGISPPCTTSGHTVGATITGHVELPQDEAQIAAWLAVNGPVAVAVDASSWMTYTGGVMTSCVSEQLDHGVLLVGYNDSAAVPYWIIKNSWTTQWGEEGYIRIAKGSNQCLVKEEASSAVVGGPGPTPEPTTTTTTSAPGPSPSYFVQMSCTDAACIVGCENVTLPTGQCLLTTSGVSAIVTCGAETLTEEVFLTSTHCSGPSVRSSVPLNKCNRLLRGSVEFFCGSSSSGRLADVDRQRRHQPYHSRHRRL

Row | pIC50 (Trypanosoma cruzi [1]) | pIC50 (Cruzipain [3]) | pIC50 (Cruzipain [4]) | pIC50 (Trypanosoma cruzi [5]) | Compound | pIC50 (J774) | selectivity ratio [2]
1 | < 2.96 |  |  |  | COc1cc(/C=N/NC(=O)CCc2ccccc2)cc([N+](=O)[O-])c1O |  | 
2 | 4.03 |  |  |  | COc1cc(/C=N/NC(=O)c2ccc3ccccc3c2)cc([N+](=O)[O-])c1O |  | 
3 | 4.10 |  |  |  | COc1cc(/C=C/C(=O)N/N=C/c2ccccc2)cc([N+](=O)[O-])c1O |  | 
4 | 4.80 | 4.35 |  |  | COc1cc(/C=N/NC(=O)/C=C/c2cc(OC)c(OC)c([N+](=O)[O-])c2)cc([N+](=O)[O-])c1O | 2.73 | 116
5 | 4.74 | < 4.00 |  |  | O=C(CCc1ccccc1)N/N=C/c1ccccc1O | 2.79 | 90
6 | < 2.96 |  |  | 4.09 | O=C(/C=C/c1ccccc1)N/N=C/c1ccc([N+](=O)[O-])cc1 |  | 
7 | 4.15 |  |  | 4.15 | COc1cc(/C=N/NC(=O)/C=C/c2ccccc2)cc(OC)c1OC |  | 
8 |  |  | 6.22 |  | COc1ccc2cc(O)c(C(=O)N/N=C/c3c(O)ccc4ccccc34)cc2c1 |  | 
9 | < 2.96 |  |  | < 4.00 | O=C(/C=C/c1ccccc1)N/N=C/c1ccc(Cl)cc1 |  | 
10 | < 2.96 |  |  | 4.21 | O=C(/C=C/c1ccccc1)N/N=C/c1ccc2c(c1)OCO2 |  | 
11 | 4.19 |  |  |  | COc1ccc(/C=C/C(=O)N/N=C/c2ccccc2O)cc1OC |  | 
12 | < 2.96 |  |  |  | COc1cc(/C=N/NC(=O)/C=C/c2ccc3c(c2)OCO3)cc([N+](=O)[O-])c1O |  | 
13 | < 2.96 |  |  |  | O=C(/C=C/c1ccccc1)N/N=C/c1ccc(Br)cc1 |  | 
14 | < 2.96 |  |  | < 4.00 | O=C(/C=C/c1ccccc1)N/N=C/c1ccc(F)cc1 |  | 
15 | 3.97 |  |  | < 4.00 | O=C(/C=C/c1ccccc1)N/N=C/c1ccc(O)c(O)c1 |  | 
16 | < 2.96 |  |  | < 4.00 | COc1ccc(/C=N/NC(=O)/C=C/c2ccccc2)cc1OC |  | 
17 | 4.97 |  |  | 6.91 | O=C(Cn1ccnc1[N+](=O)[O-])NCc1ccccc1 [BENZNIDAZOLE] | 2.42 | 356
18 | < 2.96 |  |  |  | COc1ccc(/C=C/C(=O)N/N=C/c2cc(OC)c(O)c([N+](=O)[O-])c2)cc1OC |  | 
19 | < 2.96 |  |  | < 4.00 | O=C(/C=C/c1ccccc1)N/N=C/c1ccccc1 |  | 

More lines, now with the values behind:

Row | Compound | pIC50 (Trypanosoma cruzi [1]) | pIC50 (Cruzipain [3]) | pIC50 (Cruzipain [4]) | pIC50 (Trypanosoma cruzi [5]) | pIC50 (J774) | selectivity ratio [2]
20 | O=C(/C=C/c1ccc2c(c1)OCO2)N/N=C/c1ccccc1O | 5.25 | 4.13 |  |  | 3.55 | 50
21 | O=C(/C=C/c1ccc2c(c1)OCO2)c1ccc(Br)cc1 |  |  | 4.70 |  |  | 
22 | COc1cc(/C=N/NC(=O)/C=C/c2ccccc2)ccc1O | 3.90 |  |  | 4.14 |  | 
23 | COc1ccc(/C=N/NC(=O)/C=C/c2ccccc2)cc1 | < 2.96 |  |  | < 4.00 |  | 
24 | O=C(/C=C/c1ccccc1)N/N=C/c1ccccc1O | 5.23 | 4.28 |  | 5.18 | 3.38 | 71
25 | COc1cc(/C=N/NC(=O)/C=C/c2ccccc2)cc([N+](=O)[O-])c1O | < 2.96 |  |  | 4.40 |  | 
26 | COc1cc(/C=C/C(=O)N/N=C/c2ccccc2O)cc([N+](=O)[O-])c1OC | 4.77 | 4.08 |  |  | 3.26 | 32
27 | O=C(/C=C/c1ccccc1)N/N=C/c1ccc(O)cc1 | < 2.96 |  |  | < 4.00 |  | 
28 | COc1cc(/C=N/NC(=O)/C=C/c2cc(OC)c(OC)c(OC)c2)cc([N+](=O)[O-])c1O | 4.74 | 4.34 |  |  | 2.62 | 134
29 | COc1cc(/C=C/C(=O)N/N=C/c2ccccc2O)cc(OC)c1OC | 4.10 |  |  |  |  | 
30 | COc1ccc(/C=N/NC(=O)/C=C/c2ccccc2)cc1O | < 2.96 |  |  | < 4.00 |  | 
31 | O=C(N/N=C/c1ccccc1O)c1ccc2ccccc2c1 | 4.03 |  |  |  |  | 

From ChEMBL document CHEMBL2040832, “Design and synthesis of new (E)-cinnamic N-acylhydrazones as potent antitrypanosomal agents” (Eur J Med Chem, 2012)
